NPY2 pot ag: potentiates or activates human NPY-Y2 receptor | P49146 | cells expressing NPY-Y2, potentiator/agonist read-out | activation, % at 3.6 µM | 0.45% of 220,000 active; in the data active = activation above about 27%;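 note: cells stimulated with NPY near EC25 plus isoproterenol at EC100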
Target sequence (P49146 whole entry, looked up): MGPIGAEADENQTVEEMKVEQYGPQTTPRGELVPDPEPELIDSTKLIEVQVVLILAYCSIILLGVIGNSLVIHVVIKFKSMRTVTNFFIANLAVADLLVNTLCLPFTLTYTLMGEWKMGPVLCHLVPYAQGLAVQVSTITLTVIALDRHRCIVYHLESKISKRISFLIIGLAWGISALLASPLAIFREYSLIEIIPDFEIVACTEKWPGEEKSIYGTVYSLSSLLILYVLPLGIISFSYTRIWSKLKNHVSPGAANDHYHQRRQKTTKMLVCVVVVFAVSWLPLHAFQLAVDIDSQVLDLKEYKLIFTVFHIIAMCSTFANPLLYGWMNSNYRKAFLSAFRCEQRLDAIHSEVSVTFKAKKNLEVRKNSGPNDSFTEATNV
NPY-Y1 PAM-ag: human NPY-Y1 potentiation or agonism, primary screen; 0.37% of 220,000 active; AID 1304; NPY-Y1 expressing cells, potentiator/agonist activation; activation, % at 3.6 µM; in the data active = activation above about 33%, passing the limit was not always enough;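 note: cells stimulated with NPY at EC10 then isoproterenol at EC100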
NPY Y2 blocker: antagonists of human neuropeptide Y receptor Y2 | 0.99% of 140,000 active | P49146 | AID 793 | NPY-Y2 expressing cells, antagonist mode | inhibition, % at 2.7 µM
NPY Y1 blocker: antagonists of human neuropeptide Y receptor Y1 | P25929 | HEK293-CNG Y1 cells, membrane potential fluorescence; NPY at EC95, then isoproterenol | inhibition, % at 3.6 µM | 1% of 200,000 active | AID 1040;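 active = inhibition above the campaign mean inhibition of all tested compounds plus 3 SD, cut at about 20% in these data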
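Material: HEK293 Y1/CNG channel cell line; also added: NPY (25 nM), isoproterenol (1 µM), Ro 20-1724 (25 µM); doses: one concentration, 3.6 µM, in 0.4% DMSO; schedule: compound incubation 1 h at room temperature, readout 45 min post-stimulation; technique: membrane potential fluorescence; measure: fluorescence ratio normalized to % inhibition between controls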
NPY-Y1 ant conf: confirmation of human neuropeptide Y receptor Y1 antagonists. shares compounds with NPY Y1 blocker. HEK293-CNG NPY-Y1, membrane potential fluorescence, cAMP; NPY challenge against isoproterenol-raised cAMP. inhibition, % at 3.6 µM. 21% of 1,200 active. AID 1254; in the data active = inhibition above about 20%
NPY2 antag ctr: antagonizes human NPY-Y2, counter-screen to NPY-Y1 antagonists | AID 1255 | 28% of 1,200 active | inhibition, % at 3.6 µM | HEK293 NPY-Y2 CNG membrane potential fluorescence, antagonism; cells given NPY, then isoproterenol | shares compounds with NPY Y1 blocker
A number is an active result; - = inactive; . = no result given. Sampled rows, rich in hits. Any-hit rate of the full collection: about 1.8%. Cut-off read from the data, not from the text of the source, unless noted: active = inhibition above about 17%; inactive = the rest.

SMILES	NPY2 pot ag	NPY-Y1 PAM-ag	NPY Y2 blocker	NPY Y1 blocker	NPY-Y1 ant conf	NPY2 antag ctr
c1csc(-c2nn3c(C4COc5ccccc5O4)nnc3s2)c1 (stereo unspecified)	-	-	-	24.3	-	-
Cc1cc2cc(C)c(NCCNC(=O)c3cccs3)nc2cc1C	-	-	.	56.4	43.0	65.4
O=C(c1cc(COc2ccc(F)cc2Cl)on1)N1CCCC(c2ccccc2)C1 (stereo unspecified)	-	-	.	-	.	.
N#CC(C#N)C(c1ccsc1)c1c(-c2ccccc2)[nH][nH]c1=O (stereo unspecified)	-	-	-	24	34	34
COc1ccc(OC)c(/C=N/NC(=O)CNC(=O)c2ccc(S(=O)(=O)N3CCCC3)cc2)c1	-	-	.	-	.	.
C(=C\c1ccccc1)/CN1CCN(c2ncnc3c2oc2ccccc23)CC1	-	-	-	26	-	-
Cc1ccc(NC(=S)NCCN(C2CCCCC2)C2CCCC2)cc1	-	-	.	-	.	.
COc1ccc(NC(=O)O/N=C/c2ccncc2)cc1	-	-	.	-	.	.
CCc1cccc(CC)c1NC(=O)CN1CC(C)SC1=NC1CCCCC1 (stereo unspecified)	-	-	-	34.2	34.0	17.4
CCCC(c1nnnn1C1CCCCC1)N1CCN(C2CCCC2)CC1 (stereo unspecified)	-	-	-	-	.	.
C/C=C(/C)C(=O)O[C@@H]1c2c(ccc3ccc(=O)oc23)OC(C)(C)[C@@H]1OC(=O)/C(C)=C\C	-	-	-	31	-	-
COc1cccc(OCC(=O)Nc2ccccc2-c2ccccc2)c1	-	-	.	24.4	-	-
COc1cc2c(cc1OC)C(c1cccs1)N(C(=S)NC(C)C)CC2 (stereo unspecified)	-	-	.	30	-	-
Nc1nncn1C(=O)c1ccc(Cl)cc1Cl	-	-	.	-	.	.
O=C(N/N=C/c1ccc(Br)s1)c1c[nH]c2ccccc12	-	-	-	20	-	-
COc1ccccc1CN1C[C@@H]2C[C@@H](C3=Cc4cc(Cl)ccc4OC3)N3CCC[C@@]23C1=O	-	-	.	24	-	-
Cc1ccc(C2CC(C(F)(F)F)n3nc(C(=O)Nc4c(C)n(C)n(-c5ccccc5)c4=O)cc3N2)cc1 (stereo unspecified)	-	-	.	-	.	.
CC(C)CC(c1nnnn1C1CCCCC1)N1CCN(c2ncccn2)CC1 (stereo unspecified)	-	-	-	-	.	.
CCOC(=O)CC(NC(=O)C(CC)c1ccccc1)c1ccccc1Cl (stereo unspecified)	-	-	-	25.0	-	-
Cc1nn(Cc2ccc(F)cc2)c(C)c1NC(=O)c1cnn2c1NC(c1cccs1)CC2C(F)(F)F (stereo unspecified)	-	-	-	-	.	.
CCS(=O)(=O)c1nc(S(=O)(=O)c2ccc(Cl)cc2)c(NCc2ccco2)s1	-	-	-	-	.	.
COc1cc2c(cc1NC(=O)c1ccc(C(C)(C)C)cc1)CCCC2	-	-	-	32	-	45
CCOC(=O)C1(CC2CCCCO2)CCN(C2CCSCC2)CC1 (stereo unspecified)	-	-	.	34	-	-
Cc1ccc(-c2csc(Nc3ccc(C(=O)O)cc3)[n+]2Cc2ccccc2)cc1	-	-	.	-	.	.
Cc1ccc(N=C(NOCc2ccc(Cl)cc2Cl)c2nonc2N)c(C)c1	-	-	21	32	.	.
SMILES	NPY2 pot ag	NPY-Y1 PAM-ag	NPY Y2 blocker	NPY Y1 blocker	NPY-Y1 ant conf	NPY2 antag ctr
CCNS(=O)(=O)c1ccc2nc(NC(=O)c3cccnc3)sc2c1	-	-	-	-	.	.
O=C(Nc1ccccc1)C1=C[C@H](c2csc3ccccc23)C[C@H](OCc2ccc(CO)cc2)O1	-	-	.	26	-	-
COC(=O)c1cc([N+](=O)[O-])c(-n2cncn2)c([N+](=O)[O-])c1	-	-	.	28.2	-	-
COCCCNC(=O)[C@H](CSCc1ccccc1)N1Cc2ccccc2C1=O	-	-	.	.	.	.
CCC(Sc1ncnc2sc(C)c(C)c12)C(=O)OC (stereo unspecified)	-	-	-	26.2	-	-
O=C(CCN1CCCCCC1)c1ccccc1	-	-	-	-	.	.
O=C1c2ccccc2C(=O)c2cc(S(=O)(=O)Nc3ccccc3)ccc21	-	-	-	-	.	.
O=C(Nc1ccc(CN2CCOCC2)cc1)c1ccc(-c2ccc(Br)cc2)o1	-	-	-	31	-	21
Cc1nc(CCNC(=O)c2cccs2)cs1	-	-	-	-	.	.
CCOc1ccc(C(C)=O)cc1CSc1nnc(-c2cccs2)n1CC1CCCO1 (stereo unspecified)	-	-	-	27.3	-	-
COc1cccc(CC2(CO)CCCN(Cc3c(C)cc(C)cc3-n3cccn3)C2)c1 (stereo unspecified)	-	-	.	37.7	24.0	20.0
COc1cccc(N=Nc2c(=O)[nH]n3c(C)cc(C)nc23)c1	-	-	-	-	.	.
CC1(C)Cc2nc(-c3ccccc3)nc(SCC(O)CO)c2CO1 (stereo unspecified)	-	-	.	.	.	.
Cc1cc2cc(C)c(NCCNC(=O)c3cccc(F)c3)nc2cc1C	-	-	.	39.7	28.3	-
COc1ccc2c(c1)C(C)=CC(C)(C)N2C(=O)C(C)N1C(=O)c2ccccc2C1=O (stereo unspecified)	-	-	-	-	.	.
COC(=O)c1cc(-c2c(C)oc3cc(O)ccc3c2=O)c(C)o1	-	-	-	-	.	.
Fc1ccccc1CSc1nnc(-c2ccccc2)o1	-	-	-	29.1	-	-
CCOC(=O)CC(NC(=O)Cc1ccccc1)c1ccccc1Cl (stereo unspecified)	-	-	-	-	.	.
CC1CC(CC(=O)NNc2nc(-c3ccccc3)cs2)C(=O)O1 (stereo unspecified)	-	-	.	-	.	.
CCCCN(C)C(=O)Cc1c(OC)ccc2cc(Br)ccc12	-	-	-	21	-	-
CCc1ccc(N(C2C=CS(=O)(=O)C2)S(=O)(=O)c2ccc(C)cc2)cc1 (stereo unspecified)	-	-	.	.	.	.
c1ccc2c(c1)OCC(c1nnc3sc(-c4ccc5c(c4)OCO5)nn13)O2 (stereo unspecified)	-	-	-	-	.	.
CC(=O)c1c(OC(=O)c2ccc(C)cc2)c2ccccc2n1C	-	-	-	33.7	-	-
COc1ccc(F)cc1S(=O)(=O)N1CCC(C(N)=O)CC1	-	-	-	-	.	.
O=C(c1cc(COc2ccc(F)cc2Cl)on1)N1CCc2ccccc2C1	-	-	.	31	-	-
SMILES	NPY2 pot ag	NPY-Y1 PAM-ag	NPY Y2 blocker	NPY Y1 blocker	NPY-Y1 ant conf	NPY2 antag ctr
CCOc1ccc(S(=O)(=O)N2c3ccccc3CC2C)cc1 (stereo unspecified)	-	-	-	38	-	17
N#Cc1c(-c2ccccc2)[nH]c(=O)[nH]c1=O	-	-	.	-	.	.
Fc1ccccc1CSc1nnc(-c2cccnc2)o1	-	-	.	-	.	.
COc1ccc(-n2cc(CNCCCn3ccnc3)c(-c3cccc(F)c3)n2)cc1	-	-	.	22.2	-	-
CC(=O)OC[C@H]1O[C@@H](n2ncc(=O)[nH]c2=O)[C@H](OC(C)=O)[C@@H]1OC(C)=O	-	-	-	-	.	.
C=CCn1c(=N)n(CC(O)COc2ccccc2OC)c2ccccc21 (stereo unspecified)	-	-	-	-	.	.
CCn1cnc2cc(NCc3nc4ccccc4n3C)ccc21	-	-	-	-	.	.

Screens deposited in PubChem BioAssay by The Scripps Research Institute Molecular Screening Center.
